# pIC50: −log10 of the molar value.
# Experiments:
# Mus musculus [1] = species: Mus musculus; experiment: (§1) Hematological effects in female CDF1 mice at the dose of […], in red blood cells
# Mus musculus [2] = species: Mus musculus; experiment: (§2) Hematological effects in female CDF1 mice at the dose of 30 mg, in white blood cells; assay type: functional
# Summary of the method: (§3)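 Non-tumour-bearing female CDF1 mice, 10 per group. Drug was dissolved in DMSO, diluted in 30% DMSO/0.5% glucose, and given as a single ip dose on day 1. Blood was sampled on day 27 for WBC, platelet, RBC and MCHC measurements. Values are medians of 10 mice, with saline or vehicle controls.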
# Mus musculus [3] = species: Mus musculus; experiment: animal or person
# Mus musculus [4] = species: Mus musculus; experiment: Antitumor activity in mice bearing B16BL6 melanoma at a dose of 10(ug/mL); survivors for 90 days was reported; assay type: functional
# Summary of the method: (§4)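 B16BL6 cells were cultured as monolayers, and 10⁶ cells were injected ip on day 0 into female BDF1 mice (4-6 weeks, 8 per group). Drug in dimethylacetamide was diluted in DMA/Cremophor/water (1:5:44) and 0.1 mL given ip on days 1, 5 and 9. %ILS came from median survival of dying animals; 90-day survivors were counted; mean weight change covered days 1-10.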
# Mus musculus [5] = species: Mus musculus; experiment: Antitumor activity in mice bearing B16BL6 melanoma at a dose of 5(ug/mL); survivors for 90 days was reported; assay type: functional; summary of the method: as §4
# Mus musculus [6] = species: Mus musculus; experiment: Mean body weight change between days 1 and 10; assay type: functional
# Summary of the method: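 Female BDF1 mice (4-6 weeks old, 8 per group) were inoculated ip with 10⁶ B16BL6 melanoma cells on day 0. Drugs in dimethylacetamide were diluted in DMA:Cremophor:water (1:5:44) and given ip at 0.1 mL on days 1, 5 and 9 (doses per kg). Read-outs were %ILS = (T/C − 1) × 100 on median survival of dying animals only, mean body weight change from day 1 to day 10 (g/mouse), and 90-day survivors.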
# [7] = Minimal drug concentration necessary to inhibit incorporation of [3H]thymidine in U937 Leukemia cells; assay type: functional, cell-based, Homo sapiens
# Mus musculus [8] = species: Mus musculus; experiment: Hematological effects in female CDF1 mice at the dose of 30mg, in red blood cells; assay type: functional; summary of the method: as §3
# Mus musculus [9] = species: Mus musculus; experiment: as §2; assay type: functional; remark: listed apart in the source
# Summary of the method: (§5)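 Non-tumor-bearing female CDF1 mice, 10 per group. Drugs were dissolved in DMSO, diluted in 30% DMSO/0.5% glucose, and given as a single ip dose on day 1 (doses per kg). Blood was sampled on day 27 for WBC, platelet, RBC and MCHC counts. Values are medians of 10 mice.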
# Mus musculus [10] = species: Mus musculus; experiment: Hematological effects in female CDF1 mice at the dose of 30 mg, in platelet cells; assay type: functional; summary of the method: as §3
# Mus musculus [11] = species: Mus musculus; experiment: Mean corpuscular hemoglobin concentration (MCHC); assay type: functional; summary of the method: as §3
# Mus musculus [12] = species: Mus musculus; experiment: as §1; assay type: functional; summary of the method: as §5
# Mus musculus [13] = species: Mus musculus; experiment: Hematological effects in female CDF1 mice at the dose of […], in platelets; assay type: functional; summary of the method: as §5
# Mus musculus [14] = experiment: Antitumor activity in female CDF1 mice bearing L1210 Leukemia at the dose of 30 ug/kg and survivors (60-day) was expressed; assay type: functional
# Summary of the method: (§6)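 Female CDF1 mice, 10 per group, got 100 L1210 cells ip on day 0. Drug in DMSO was diluted with 30% DMSO in 0.5% glucose and dosed ip on days 1, 5 and 9. Long-term (60-day) survivors are given as percent of the group.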
# Mus musculus [15] = species: Mus musculus; experiment: Hematological effects in female CDF1 mice, in red blood cells; assay type: functional; summary of the method: as §5
# Mus musculus [16] = species: Mus musculus; experiment: Hematological effects in female CDF1 mice, in platelets; assay type: functional; summary of the method: as §5
# Mus musculus [17] = species: Mus musculus; experiment: Antitumor activity in mice bearing L1210 leukemia at a dose of 30 ug / kg; assay type: functional; summary of the method: as §6
# L1210 [18] = experiment: Antitumor activity in mice bearing L1210 Leukemia at the dose of 30 ug/kg; survivors for 30 days was reported; assay type: functional, Mus musculus
# L1210 [19] = experiment: Antitumor activity was tested in BDF1 male mice bearing L1210 Leukemia, at the dose of 42 ug/kg; survivors for 30 days was reported; assay type: functional, Mus musculus
# Summary of the method: (§7)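 Male BDF1 mice, 4-6 weeks old, 6 per group, were given 10⁵ L1210 cells ip on day 0. Drug in DMF was diluted in 30% DMSO/0.5% glucose and given ip on days 1, 5 and 9. %ILS = (T/C − 1) × 100 on median survival of dying animals only; 30-day survivors noted separately. Group weight change was taken from day 0 to the lowest-weight day.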
# L1210 [20] = experiment: Antitumor activity was tested in BDF1 male mice bearing L1210 Leukemia, at the dose of 70 ug/kg; activity expressed as 30-day survivors; assay type: functional, Mus musculus; summary of the method: as §7
# L1210 [21] = experiment: Antitumor activity was tested in BDF1 male mice bearing L1210 Leukemia, at the dose of 25 ug/kg; survivors for 30 days was reported; assay type: functional, Mus musculus; summary of the method: as §7
# L1210 [22] = experiment: Antitumor activity was tested in Mice (bearing L1210 leukemia) and body weight change between days 0 and days 12 (when the animal weight was the lowest) was estimated at a dose of 42 ug/kg; assay type: functional, Mus musculus; summary of the method: as §7
# L1210 [23] = experiment: Antitumor activity was tested in mice (bearing L1210 leukemia) and body weight change between days 0 and days 12 (when the animal weight was the lowest) was estimated at a dose of 25 ug/kg; assay type: functional, Mus musculus; summary of the method: as §7
# Mus musculus [24] = experiment: Anti tumor activity was tested in mice and percent increase of life span at a dose of 70 ug/kg; assay type: functional; summary of the method: as §7
# Mus musculus [25] = experiment: Antitumor activity was tested in mice and percent increase of life span at a dose of 25 ug/kg was reported; assay type: functional
# Mus musculus [26] = experiment: Hematological effects in female CDF1 mice at the dose of 50ug/Kg, in white blood cells; assay type: functional; summary of the method: as §3
# [27] = Hematological effects in female CDF1 mice platelet cells at the dose of 50ug/Kg, in platelets; assay type: functional, Mus musculus; summary of the method: as §3
# [28] = Compound was administered to non-tumor bearing female CDF1 mice to estimate Mean corpuscular hemoglobin concentration (MCHC); assay type: functional, Mus musculus
# Summary of the method: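 Non-tumor-bearing female CDF1 mice, 10 per group, received one ip dose on day 1 (DMSO stock diluted in 30% DMSO/0.5% glucose). Blood was sampled on day 27 for hematology, including MCHC; values are medians of 10 mice.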
# [29] = Hematological effects in female CDF1 mice RBCs at the dose of 50ug/Kg, in red blood cells; assay type: functional, Mus musculus, Erythrocyte; summary of the method: as §3
# Mus musculus [30] = experiment: Anti tumor activity was tested in mice and percent increase of life span at a dose of 42 ug/kg; assay type: functional; summary of the method: as §7
# L1210 [31] = experiment: Antitumor activity was tested in Mice (bearing L1210 leukemia) and body weight change between days 0 and days 12 (when the animal weight was the lowest) was estimated at a dose of 70 ug/kg; assay type: functional, Mus musculus; summary of the method: as §7
smiles,measurement,setting,value
O=P1(N(CCCl)CCCl)NCCCO1 (configuration not stated) [CYCLOPHOSPHAMIDE ANHYDROUS],RBC,Mus musculus [1],7.67 10e6 ul-1
same,WBC,Mus musculus [2],11.22 10e3 ul-1
same,ILS at 0.125 mg/kg,Mus musculus [3],173%
COc1cccc2c1C(=O)c1c(O)c3c(c(O)c1C2=O)C[C@@](O)(C(=O)CO)C[C@@H]3O[C@H]1C[C@H](N)[C@H](O)[C@H](C)O1 [DOXORUBICIN],No. of survivors,Mus musculus [4],2
same,No. of survivors,Mus musculus [5],0
same,Weight,Mus musculus [6],0.5 g
CC(=O)Nc1ccc2[nH]c(/C=C/C(=O)N3CC(CCl)c4c3cc(O)c3ccccc43)cc2c1 (configuration not stated),pIC50,[7],9.05
CC(=O)Nc1ccc2[nH]c(C(=O)N3CC(CCl)c4c3cc(O)c3ccccc43)cc2c1 (configuration not stated),pIC50,[7],8.52
CS(=O)(=O)OCCCCOS(C)(=O)=O [BUSULFAN],RBC,Mus musculus [8],8.45 10e6 ul-1
same,WBC,Mus musculus [9],7 10e3 ul-1
same,Platelet,Mus musculus [10],0.71 10e6 ul-1
CC(=O)O[C@H]1C(=O)[C@@]2(C)[C@H]([C@H](OC(=O)c3ccccc3)[C@]3(O)C[C@H](OC(=O)[C@H](O)[C@@H](NC(=O)c4ccccc4)c4ccccc4)C(C)=C1C3(C)C)[C@]1(OC(C)=O)CO[C@@H]1C[C@@H]2O [PACLITAXEL],MCHC,Mus musculus [11],36.5 g/dL
same,RBC,Mus musculus [12],8.33 10e6 ul-1
same,WBC,Mus musculus [2],13.4 10e3 ul-1
same,Platelet,Mus musculus [13],1.04 10e6 ul-1
same,Survivors,Mus musculus [14],0%
O=c1[nH]cc(F)c(=O)[nH]1 [FLUOROURACIL],MCHC,Mus musculus [11],35.4 g/dL
same,RBC,Mus musculus [8],8.82 10e6 ul-1
same,WBC,Mus musculus [9],12.4 10e3 ul-1
same,Platelet,Mus musculus [10],1.24 10e6 ul-1
C[S+](C)[O-].OC[C@H]1O[C@H](O)[C@H](O)[C@@H](O)[C@@H]1O,MCHC,Mus musculus [11],34.45 g/dL
same,RBC,Mus musculus [15],8.5 10e6 ul-1
same,WBC,Mus musculus [9],12.85 10e3 ul-1
same,Platelet,Mus musculus [16],1.16 10e6 ul-1
CC(=O)Nc1ccc2oc(C(=O)Nc3ccc4[nH]c(C(=O)N5CC(CCl)c6c5cc(O)c5ccccc65)cc4c3)cc2c1 (configuration not stated),pIC50,[7],9.40
CCCC(=O)Nc1ccc2oc(C(=O)Nc3ccc4[nH]c(C(=O)N5CC(CCl)c6c5cc(O)c5ccccc65)cc4c3)cc2c1 (configuration not stated),Survivors,Mus musculus [17],20%
same,pIC50,[7],11.10
CC(=O)Nc1ccc2oc(C(=O)Nc3ccc4[nH]c(C(=O)N5CC6CC67C5=CC(=O)c5ccccc57)cc4c3)cc2c1 (configuration not stated),No. of survivors,L1210 [18],60
same,No. of survivors,L1210 [19],1
same,No. of survivors,L1210 [20],0
same,No. of survivors,L1210 [21],0
same,Weight change,L1210 [22],18%
same,Weight change,L1210 [23],23%
same,ILS at 0.07 mg/kg,Mus musculus [24],93%
same,ILS at 0.025 mg/kg,Mus musculus [25],53%
same,WBC,Mus musculus [26],13.95 10e3 ul-1
same,pIC50,[7],9.70
same,Platelet,[27],1.01 10e6 ul-1
same,MCHC,[28],35.5 g/dL
same,RBC,[29],7.81 10e6 ul-1
same,ILS at 0.042 mg/kg,Mus musculus [30],80%
same,Weight change,L1210 [31],-15%

# — ChEMBL document CHEMBL1133719, “Synthesis and preliminary biological evaluations of CC-1065 analogues: effects of different linkers and terminal amides on biological activity” (J Med Chem, 2000)
